# Results taken from ChEMBL document CHEMBL1124947, “Cationic antiprotozoal drugs. Trypanocidal activity of 2-(4'-formylphenyl)imidazo[1,2-a]pyridinium guanylhydrazones and related derivatives of quaternary heteroaromatic compounds” (J Med Chem, 1990).
# Tests used:
# Type in all cases: functional
# [1] = test system: Mus musculus; assay: Trypanocidal Activity at I.C.E. value 0.58 when administered subcutaneously.
# In short: (§1)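 Mice, in groups of five per dose, were given a standard inoculum of blood-stage T. rhodesiense that is lethal to all untreated controls, then dosed subcutaneously. Usually 11 dose levels were used (2^n × 0.42 mg/kg).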
# [2] = test system: Trypanosoma brucei rhodesiense; assay: In Vitro measurement of inhibition of thymidine uptake in cell culture of Trypanosoma rhodesiense; settings: read-out: ID50 (the source's name)
# In short: (§2)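 Parasites harvested from infected rats and incubated 3 h across a drug concentration series, usually 0.1–100 µg/mL. Incorporation of radiolabeled thymidine measured. ID50 is the concentration (µg/mL) producing 50% inhibition.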
# [3] = test system: Mus musculus; assay: Trypanocidal Activity at I.C.E. value 0.10 when administered perorally.
# [4] = test system: Mus musculus; assay: Trypanocidal Activity at I.C.E. value 0.19 when administered subcutaneously.
# [5] = test system: Trypanosoma brucei rhodesiense; assay: In Vitro measurement of inhibition of leucine uptake in cell culture of Trypanosoma rhodesiense; settings: read-out: ID50 (the source's name)
# In short: (§3)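 Trypanosomes harvested from infected rats, cultured 3 h with several concentrations of drug, usually 0.1–100 µg/mL. Radiolabeled L-leucine uptake measured. ID50 is the concentration in µg/mL giving 50% inhibition of incorporation.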
# [6] = test system: Mus musculus; assay: Trypanocidal Activity at I.C.E. value 0.57 when administered perorally.
# [7] = test system: Mus musculus; assay: Trypanocidal Activity at I.C.E. value 0.33 when administered subcutaneously.
# In short: (§4)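 Blood-stage T. rhodesiense infection came from a standard inoculum lethal to all untreated mice. Drug was given by subcutaneous injection to groups of five mice. Survival beyond 30 days counted as cure. […] Sub-curative doses scored 0, and data were normalized at each dose.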
# [8] = test system: Mus musculus; assay: Trypanocidal Activity at I.C.E. value 0.59 when administered subcutaneously.; in short: as §1
# [9] = test system: Trypanosoma brucei rhodesiense; assay: In Vitro measurement of inhibition of leucine uptake in cell culture of Trypanosoma rhodesiense.; settings: read-out: ID50 (the source's name); in short: as §3
# [10] = test system: Trypanosoma brucei rhodesiense; assay: In Vitro measurement of inhibition of thymidine uptake in cell culture of Trypanosoma rhodesiense.; settings: read-out: ID50 (the source's name); in short: as §2
# [11] = test system: Mus musculus; assay: Trypanocidal Activity at I.C.E. value 0.24 when administered subcutaneously.; in short: as §4
# [12] = test system: Mus musculus; assay: Trypanocidal Activity at I.C.E. value 0.31 when administered subcutaneously.; in short: as §4
# [13] = test system: Mus musculus; assay: Trypanocidal Activity at I.C.E. value 0.29 when administered subcutaneously.; in short: as §4
# [14] = test system: Mus musculus; assay: Trypanocidal Activity at I.C.E. value 0.46 when administered subcutaneously.; in short: as §4
# [15] = test system: Mus musculus; assay: Trypanocidal Activity at I.C.E. value 0.21 when administered subcutaneously.
# [16] = test system: Mus musculus; assay: Trypanocidal Activity at I.C.E. value 0.23 when administered subcutaneously.; in short: as §4
# [17] = test system: Mus musculus; assay: Trypanocidal Activity at I.C.E. value 0.18 when administered subcutaneously.
# [18] = test system: Mus musculus; assay: Trypanocidal Activity at I.C.E. value 0.48 when administered perorally.
# [19] = test system: Mus musculus; assay: Trypanocidal Activity at I.C.E. value 0.67 when administered subcutaneously.; in short: as §1
# [20] = test system: Mus musculus; assay: Trypanocidal Activity at I.C.E. value 0.64 when administered subcutaneously.; in short: as §1
# [21] = test system: Mus musculus; assay: Trypanocidal Activity at I.C.E. value 0.63 when administered subcutaneously.; in short: as §1
# [22] = test system: Mus musculus; assay: Trypanocidal Activity at I.C.E. value 0.39 when administered subcutaneously.; in short: as §4
# [23] = test system: Mus musculus; assay: Trypanocidal Activity at I.C.E. value 0.26 when administered subcutaneously.; in short: as §4
# [24] = test system: Mus musculus; assay: Trypanocidal Activity at I.C.E. value 0.43 when administered subcutaneously.; in short: as §4
# [25] = test system: Mus musculus; assay: Trypanocidal Activity at I.C.E. value 0.37 when administered subcutaneously.; in short: as §4
# [26] = test system: Mus musculus; assay: Trypanocidal Activity at I.C.E. value 0.69 when administered subcutaneously.; in short: as §1
# [27] = test system: Trypanosoma brucei rhodesiense; assay: In Vitro measurement of inhibition of Leucine uptake in cell culture of Trypanosoma rhodesiense.; settings: read-out: ID50 (the source's name); in short: as §3
# [28] = test system: Mus musculus; assay: Trypanocidal Activity at I.C.E. value 0.61 when administered perorally.
# [29] = test system: Mus musculus; assay: Trypanocidal Activity at I.C.E. value 0.71 when administered subcutaneously.; in short: as §1
# [30] = test system: Mus musculus; assay: Trypanocidal Activity at I.C.E. value 0.27 when administered subcutaneously.; in short: as §4
# [31] = test system: Mus musculus; assay: Trypanocidal Activity at I.C.E. value 0.30 when administered subcutaneously.; in short: as §4
# [32] = test system: Mus musculus; assay: Trypanocidal Activity at I.C.E. value 0.48 when administered subcutaneously.; in short: as §4
compound,measurement,setting,value
Br.C/N=C(/NC)N/N=C/c1ccc(-c2cn3ccc(C)cc3[n+]2C)cc1.[Br-],CD50,[1],0.4 mg/kg
C/N=C(\NC)N/N=C/c1ccc(-c2cn3ccccc3[n+]2C)cc1.I.[I-],CD50,[1],0.2 mg/kg
Br.Cn1c[n+](Cc2ccc(/C=N/NC3=NCCN3)cc2)c2ccccc21.[Br-],IC50,[2],11.1 µg/mL
same,CD50,[3],424 mg/kg
same,CD50,[4],3.3 mg/kg
same,IC50,[5],> 10 µg/mL
Cc1ccc(S(=O)(=O)O)cc1.Cc1ccc(S(=O)(=O)[O-])cc1.Cn1c(COc2ccc(/C=N/NC(=N)N3CCCC3)cc2)[n+](C)c2ccccc21,CD50,[6],6.6 mg/kg
same,CD50,[7],0.8 mg/kg
Br.C[n+]1c(-c2ccc(/C=N/NC(=N)N3CCOCC3)cc2)cn2ccccc21.[Br-],CD50,[7],0.4 mg/kg
Br.CCNC(=N)N/N=C/c1ccc(-c2cn3ccccc3[n+]2C)cc1.[Br-],CD50,[8],0.1 mg/kg
same,IC50,[9],0.5 µg/mL
same,IC50,[10],0.4 µg/mL
Br.Cc1ccn2cc(-c3ccc(/C=N/NC(=N)N4CCN(C)CC4)cc3)[n+](C)c2c1.[Br-],CD50,[11],3.3 mg/kg
Br.Cc1ccn2cc(-c3ccc(/C=N/NC(=N)NN4CCOCC4)cc3)[n+](C)c2c1.[Br-],CD50,[12],0.8 mg/kg
Br.CC/N=C(\NCC)N/N=C/c1ccc(OCc2n(C)c3ccccc3[n+]2C)cc1.[Br-],CD50,[3],212 mg/kg
same,CD50,[13],6.6 mg/kg
Br.CC(NC(=N)N/N=C/c1ccc(-c2cn3ccccc3[n+]2C)cc1)c1ccco1.[Br-] (stereo not given),CD50,[14],1.6 mg/kg
Br.CN1CCN(C(=N)N/N=C/c2ccc(-c3cn4ccccc4[n+]3C)cc2)CC1.[Br-],CD50,[15],3.3 mg/kg
Cc1ccc(S(=O)(=O)O)cc1.Cc1ccc(S(=O)(=O)[O-])cc1.Cn1cc[n+](C)c1COc1ccc(/C=N/NC(=N)N2CCCC2)cc1,CD50,[16],6.6 mg/kg
C[n+]1c(-c2ccc(/C=N/NC3N=NC(=S)N3N)cc2)cn2ccccc21.[Br-] (stereo not given),CD50,[17],53 mg/kg
Br.Cn1c(COc2ccc(/C=N/NC(=N)N)cc2)[n+](C)c2ccccc21.[Br-],CD50,[18],13 mg/kg
same,IC50,[2],1.9 µg/mL
same,CD50,[19],0.4 mg/kg
same,IC50,[5],6.1 µg/mL
Br.Cn1cc[n+](C)c1/C=C/c1ccc(/C=N/NC2=NCCN2)cc1.[Br-],CD50,[20],1.6 mg/kg
C[n+]1c(-c2ccc(C(=N)N)cc2)cn2ccccc21.Cl.[Cl-],CD50,[15],26 mg/kg
Br.CC/N=C(\NCC)N/N=C/c1ccc(/C=C/c2n(C)cc[n+]2C)cc1.[Br-],CD50,[14],1.6 mg/kg
C[n+]1c(/C=C/c2ccc(/C=N/NC(=O)c3ccc(N)cc3)cc2)cn2ccccc21.Cc1ccc(S(=O)(=O)[O-])cc1,CD50,[1],6.6 mg/kg
Br.Cc1cccc2n1cc(COc1ccc(/C=N/NC3=NCCN3)cc1)[n+]2C.[Br-],CD50,[20],0.8 mg/kg
C[n+]1c(-c2ccc(/C=N/Nc3nccs3)cc2)cn2ccsc21.[Br-],CD50,[12],26 mg/kg
Br.C[n+]1c(COc2ccc(/C=N/NC(=N)NO)cc2)cn2cc(C(F)(F)F)ccc21.[Br-],CD50,[8],6.6 mg/kg
Cc1ccc(S(=O)(=O)O)cc1.Cc1ccc(S(=O)(=O)[O-])cc1.Cn1cc[n+](C)c1/C=C/c1ccc(/C=N/NC(=N)N2CCCC2)cc1,CD50,[21],0.03 mg/kg
Br.CNC(=N)N/N=C/c1ccc(-c2c([N+](=O)[O-])n3ccccc3[n+]2C)cc1.[Br-],IC50,[2],5.4 µg/mL
same,CD50,[7],0.4 mg/kg
same,IC50,[5],3.4 µg/mL
C[n+]1c(COc2ccc(/C=N/Nc3ccccn3)cc2)cn2ccccc21.Cc1ccc(S(=O)(=O)[O-])cc1,CD50,[16],53 mg/kg
same,IC50,[2],7.9 µg/mL
same,IC50,[5],10.1 µg/mL
Cc1ccc2n(c1)cc(-c1ccc(/C=N/Nc3nc[nH]n3)cc1)[n+]2C.[Br-],IC50,[2],3.8 µg/mL
same,CD50,[22],13 mg/kg
C[n+]1c(COc2ccc(C(=N)N)cc2)cn2ccccc21.Cl.[Cl-],IC50,[2],0.7 µg/mL
same,CD50,[23],3.3 mg/kg
same,IC50,[5],12 µg/mL
Br.Cc1ccc2n(c1)cc(-c1ccc(/C=N/NC(=N)N(C)C)cc1)[n+]2C.[Br-],CD50,[24],0.8 mg/kg
Br.CC[S+]([O-])c1ccc2n(c1)cc(-c1ccc(/C=N/NC(=N)N)cc1)[n+]2C.[Br-] (stereo not given),CD50,[20],1.6 mg/kg
Br.Cc1ccc2n(c1)cc(-c1ccc(/C=N/NC(=N)NN3CCOCC3)cc1)[n+]2C.[Br-],CD50,[25],3.3 mg/kg
Br.Cc1ccc2n(c1)cc(COc1ccc(/C=N/NC3=NCCCN3)cc1)[n+]2C.[Br-],CD50,[26],0.8 mg/kg
C[n+]1c(-c2ccc(/C=N/Nc3ccccn3)cc2)cn2ccccc21.Cc1ccc(S(=O)(=O)[O-])cc1,CD50,[17],212 mg/kg
Cc1ccc(S(=O)(=O)O)cc1.Cc1ccc(S(=O)(=O)[O-])cc1.Cc1ccc2n(c1)cc(-c1ccc(/C=N/NC(=N)N3CCSC3)cc1)[n+]2C,IC50,[27],0.5 µg/mL
same,IC50,[10],> 10 µg/mL
same,CD50,[22],6.6 mg/kg
Br.CCSc1ccc2n(c1)cc(-c1ccc(/C=N/NC3=NCCN3)cc1)[n+]2C.[Br-],CD50,[26],3.3 mg/kg
C[n+]1c(-c2ccc(/C=N/Nc3ncccn3)cc2)cn2ccccc21.[Br-],CD50,[23],6.6 mg/kg
Br.C[n+]1c(-c2ccc(/C=N/NC3=NCCCN3)cc2)cn2ccccc21.[Br-],CD50,[19],0.1 mg/kg
same,CD50,[28],6.6 mg/kg
CCSc1ccc2n(c1)cc(-c1ccc(/C=N/Nc3nc(N)nc(N)n3)cc1)[n+]2C.Cc1ccc(S(=O)(=O)[O-])cc1,IC50,[2],0.6 µg/mL
same,CD50,[29],1.6 mg/kg
same,IC50,[5],> 10 µg/mL
C[n+]1c(COc2ccc(/C=N/Nc3nccs3)cc2)cn2ccccc21.[Br-],CD50,[30],53 mg/kg
Cc1ccc(S(=O)(=O)[O-])cc1.Cn1c(COc2ccc(/C=N/NC(=O)c3ccc(N)cc3)cc2)[n+](C)c2ccccc21,CD50,[25],6.6 mg/kg
Br.C[n+]1c(COc2ccc(/C=N/NC(=N)N3CCCC3)cc2)cn2cc(C(F)(F)F)ccc21.[Br-],CD50,[30],26 mg/kg
C[n+]1ccc(COc2ccc(/C=N/NC(=O)c3ccc(N)cc3)cc2)cc1.Cc1ccc(S(=O)(=O)[O-])cc1,CD50,[30],26 mg/kg
Br.CC/N=C(\NCC)N/N=C/c1ccc(OCc2n(C)cc[n+]2C)cc1.[Br-],CD50,[31],13 mg/kg
Br.Cn1cc[n+](C)c1COc1ccc(/C=N/NC2=NCCN2)cc1.[Br-],CD50,[25],3.3 mg/kg
C[n+]1c(-c2ccc(/C=N/NC(N)=S)cc2)cn2ccccc21.Cc1ccc(S(=O)(=O)[O-])cc1,CD50,[11],106 mg/kg
Br.CCCNC(=N)N/N=C/c1ccc(-c2cn3ccccc3[n+]2C)cc1.[Br-],CD50,[8],0.1 mg/kg
Br.CCCC/N=C(/NCCCC)N/N=C/c1ccc(-c2cn3ccc(C)cc3[n+]2C)cc1.[Br-],CD50,[11],53 mg/kg
C[n+]1c(-c2ccc(/C=N/Nc3nc(N)nc(N)n3)cc2)cn2ccccc21.Cc1ccc(S(=O)(=O)[O-])cc1,CD50,[24],6.6 mg/kg
Br.Cc1ccc2n(c1)cc(/C=C/c1ccc(/C=N/NC(=N)NO)cc1)[n+]2C.[Br-],CD50,[26],3.3 mg/kg
C[n+]1c(-c2ccc(/C=N/NC3N=NC(=S)N3N)cc2)cn2ccsc21.[Br-] (stereo not given),CD50,[15],212 mg/kg
same,IC50,[2],2.4 µg/mL
same,IC50,[5],4.6 µg/mL
Cc1ccc2n(c1)cc(-c1ccc(/C=N/Nc3ccccn3)cc1)[n+]2C.[Br-],CD50,[32],0.8 mg/kg
Br.CN(C)C(=N)N/N=C/c1ccc(OCc2cn3ccccc3[n+]2C)cc1.[Br-],CD50,[23],3.3 mg/kg
Br.C[n+]1c(-c2ccc(/C=N/NC(=N)N)cc2)cn2c1CCCC2.[Br-],CD50,[24],0.4 mg/kg
